# Measurements reported in article PMC3266058 (Journal of Medicinal Chemistry, 2011).
# Where two headings read alike, the source gives them in different places.
# How the values were obtained:
# A549-T12 cells = conditions: ref 13c, cited from earlier work
# A549 cells [1] = conditions: read-out: IC50 A549 (Table 3); parental line; ref 13c; cited from earlier work
# Jurkat cells = assay: Antiproliferative MTT assay, Jurkat; type: cell-based; conditions: Homo sapiens, 72 h, read-out: IC50 Jurkat
# Outline: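 Cells (8 × 10^3 per well in complete medium) settled 18 h at 37 °C, 5% CO2, then medium replaced with fresh medium holding test compound at a range of concentrations (10 mM DMSO stocks; final DMSO ≤0.25%) for 72 h at 37 °C. Viability read by MTT.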
# HT-29 xenograft = assay: In vivo antitumor activity, HT-29 xenograft; design: species or system BALB/c-nu nude mice; conditions: 100 mg/kg intraperitoneally, days 0, 2 and 4; end of observation period (day 24)
# Outline: (§1)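 Female BALB/c-nu nude mice, 4 weeks old (15−18 g), kept pathogen-free. HT-29 cells at 1 × 10^7 cells/mL in serum-free RPMI 1640 were injected (0.2 mL) subcutaneously in the back. At ~300 mm3, 18 mice were randomised to vehicle or treatment groups (six per group). Test compound was given in DMSO i.p. at 0.01 mL/g (100 mg/kg) on days 0, 2 and 4. Tumour size (caliper, V = LW²/2) and body weight were recorded at each time point. Results are mean ± SEM; two-sided Student's t test.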
# HeLa cells [2] = assay: Mitochondrial membrane potential; type: cell-based, human; conditions: JC-1, 24 or 48 h
# Outline: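 HeLa cells in DMEM with 10% FBS were incubated 24 or 48 h with test compound (final DMSO ≤0.25%), then stained with the cationic dye JC-1 and analysed by flow cytometry. Polarized mitochondria give red aggregate emission (590 nm); depolarized ones give monomer emission (530 nm). Data are mean ± SEM of three independent experiments.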
# HeLa cells [3] = assay: Flow cytometric cell cycle analysis; type: cell-based, human; conditions: 24 h
# Outline: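 Exponentially growing HeLa cells (5 × 10^5), grown in DMEM with 10% FBS and penicillin/streptomycin, were exposed to 15–250 nM test compound for 24 h, with DMSO ≤0.25%. Cells were fixed in ice-cold 70% ethanol, treated with lysis buffer containing RNase A and 0.1% Triton X-100, and stained with propidium iodide. DNA content was measured by flow cytometry. Results are mean ± SEM of three independent experiments.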
# HeLa cells [4] = assay: Mitochondrial ROS production; type: cell-based, human; conditions: HE and H2-DCFDA, 24 or 48 h, vs control cells
# Outline: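 HeLa cells were cultured in DMEM with 10% FBS and antibiotics and exposed to test compound for 24 or 48 h, with final DMSO ≤0.25%. Cells were then stained with hydroethidine or H2-DCFDA, and ROS were measured by flow cytometry. Data are mean ± SEM of three independent experiments.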
# HeLa cells [5] = assay: Annexin-V/PI apoptosis assay; type: cell-based, human; conditions: 24 or 48 h, vs control
# Outline: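 HeLa cells grown in DMEM with 10% FBS, penicillin G and streptomycin, then exposed to test compound (10 mM DMSO stocks; final DMSO ≤0.25%). Phosphatidylserine exposure was read by flow cytometry after annexin-V-FITC labelling per kit instructions, with simultaneous PI staining. Excitation was 488 nm, with emission filters at 525 nm (FITC) and 585 nm (PI).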
# cyclin B1 = assay: Western blot, cyclin B1 in HeLa cells; type: cell-based, human; conditions: 24 and 48 h
# Outline: (§2)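 HeLa cells were treated with test compound (DMSO ≤0.25%) for the indicated times, then washed twice in ice-cold PBS. They were lysed on ice for 30 min and spun at 15000g, 4 °C, 10 min; protein was measured by BCA. 20 μg was run on 7.5–15% SDS-PAGE and transferred to PVDF. Membranes were blocked overnight at 4 °C, then probed 2 h at room temperature with primary antibodies (total caspase-3, cleaved caspase-9, cyclin B, Bcl-2, Bax, XIAP). Peroxidase secondary was applied for 60 min, with ECL detection and β-actin reprobe as the loading control.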
# Bax = assay: Western blot, Bax in HeLa cells; type: cell-based, human
# Outline: as §2
# caspase-3 = assay: Western blot, caspase-3 in HeLa cells; type: cell-based, human; conditions: 24 or 48 h
# Outline: as §2
# caspase-9 = assay: Western blot, caspase-9 in HeLa cells; type: cell-based, human; conditions: 24 or 48 h
# Outline: as §2
# bovine brain tubulin = bovine brain tubulin (Bos taurus, UniProt P81947+Q6B856); assay: Inhibition of tubulin polymerization; type: biochemical; conditions: tubulin assembly assay
# Bcl-2 = assay: Western blot, Bcl-2 in HeLa cells; type: cell-based, human; conditions: after 48 h
# Outline: as §2
# XIAP = assay: Western blot, XIAP in HeLa cells; type: cell-based, human; conditions: 24 or 48 h
# Outline: as §2
# [6] = Body weight of treated xenograft mice; type: in vivo, BALB/c-nu nude mice; conditions: 100 mg/kg intraperitoneally, 3 doses; whole treatment period
# Outline: as §1
# [7] = system: six human cancer cell lines (HeLa, A549, HL-60, Jurkat, MCF-7, HT-29); assay: Antiproliferative activity over the panel of six human cancer cell lines; type: cell-based; conditions: all cell lines
# LoVo^Doxo cells = conditions: ref 13c, cited from earlier work
# LoVo cells = conditions: read-out: IC50 LoVo; parental line; ref 13c; cited from earlier work
# [8] = system: colon 26 murine tumor cell line; conditions: read-out: cytotoxicity IC50, colon 26; ref 9a; cited from earlier work
# HL-60 cells = assay: Antiproliferative MTT assay, HL-60; type: cell-based; conditions: Homo sapiens, HL-60, 72 h, read-out: IC50 HL-60
# MCF-7 cells = assay: Antiproliferative MTT assay, MCF-7; type: cell-based; conditions: Homo sapiens, MCF7, 72 h, read-out: IC50 MCF-7
# HeLa cells [9] = assay: Antiproliferative MTT assay, HeLa; type: cell-based; conditions: Homo sapiens, 72 h, read-out: IC50 HeLa
# A549 cells [10] = assay: Antiproliferative MTT assay, A549; type: cell-based; conditions: Homo sapiens, A549, 72 h, read-out: IC50 A549
# CEM^Vbl100 cells = conditions: ref 13c, cited from earlier work
# CEM cells = conditions: read-out: IC50 CEM; parental line; ref 13c; cited from earlier work
# [11] = ratio of IC50 in resistant and nonresistant cell lines
# bovine brain tubulin, sequence (P81947 whole entry): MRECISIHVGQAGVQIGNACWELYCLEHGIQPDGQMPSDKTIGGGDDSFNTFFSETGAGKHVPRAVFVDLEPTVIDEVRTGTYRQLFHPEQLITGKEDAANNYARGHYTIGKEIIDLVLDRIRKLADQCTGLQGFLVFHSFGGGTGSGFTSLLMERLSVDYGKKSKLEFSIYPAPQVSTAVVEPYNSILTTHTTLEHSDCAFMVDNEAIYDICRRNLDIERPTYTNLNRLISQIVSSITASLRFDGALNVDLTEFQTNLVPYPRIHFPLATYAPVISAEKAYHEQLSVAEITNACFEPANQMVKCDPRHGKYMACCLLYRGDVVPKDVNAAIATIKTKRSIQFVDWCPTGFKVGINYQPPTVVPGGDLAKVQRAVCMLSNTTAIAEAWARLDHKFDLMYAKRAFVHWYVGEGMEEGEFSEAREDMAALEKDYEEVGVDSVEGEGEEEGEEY
# bovine brain tubulin, sequence (Q6B856 whole entry): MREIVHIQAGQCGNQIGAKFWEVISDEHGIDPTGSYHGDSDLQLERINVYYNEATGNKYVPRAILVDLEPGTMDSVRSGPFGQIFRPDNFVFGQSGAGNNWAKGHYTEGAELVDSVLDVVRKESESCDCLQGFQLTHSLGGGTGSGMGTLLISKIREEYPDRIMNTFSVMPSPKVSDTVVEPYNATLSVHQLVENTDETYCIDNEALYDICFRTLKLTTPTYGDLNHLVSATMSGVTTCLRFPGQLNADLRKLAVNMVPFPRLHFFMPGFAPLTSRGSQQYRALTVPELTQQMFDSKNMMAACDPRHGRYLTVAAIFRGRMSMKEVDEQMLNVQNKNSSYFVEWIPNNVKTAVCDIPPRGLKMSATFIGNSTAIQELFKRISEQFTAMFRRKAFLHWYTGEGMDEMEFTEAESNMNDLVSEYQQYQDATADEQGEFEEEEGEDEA
compound,measurement,setting,value
CC(=O)O[C@H]1C(=O)[C@@]2(C)[C@H]([C@H](OC(=O)c3ccccc3)[C@]3(O)C[C@H](OC(=O)[C@H](O)[C@@H](NC(=O)c4ccccc4)c4ccccc4)C(C)=C1C3(C)C)[C@]1(OC(C)=O)CO[C@@H]1C[C@@H]2O [paclitaxel],resistance ratio A549-T12/A549,A549-T12 cells; [11],10.4
same,IC50,"A549-T12 cells; read-out: IC50 A549-T12, paclitaxel resistant line",75.2 ± 12.5 nM
same,IC50,A549 cells [1],7.2 ± 0.1 nM
"COc1ccc(/C=C\c2cc(OC)c(OC)c(OC)c2)cc1O [compound 1, combretastatin A-4]",IC50,Jurkat cells,5 ± 0.6 nM
same,reduction in tumor growth vs vehicle,HT-29 xenograft,43.7%
"CCOc1ccc(-n2nnnc2-c2cc(OC)c(OC)c(OC)c2)cc1 [5b, 5-(3,4,5-Trimethoxyphenyl)-1-(4-ethoxyphenyl)-1H-tetrazole]",cells with depolarized mitochondria,HeLa cells [2],induced a time and concentration-dependent increase in the proportion of cells with depolarized mitochondria
same,lowest concentration with a rise in G2/M cells,HeLa cells [3],30 nM
same,ROS production,HeLa cells [4],induced the production of significant amounts of ROS
same,annexin-V positive cells,HeLa cells [5],induced an accumulation of annexin-V positive cells
"CCOc1ccc(-c2nnnn2-c2cc(OC)c(OC)c(OC)c2)cc1 [4l, 1-(3,4,5-Trimethoxyphenyl)-5-(4-ethoxyphenyl)-1H-tetrazole]",cells with depolarized mitochondria,HeLa cells [2],induced a time and concentration-dependent increase in the proportion of cells with depolarized mitochondria
same,cyclin B1 expression,cyclin B1,marked increase in cyclin B1 expression
same,Bax expression,Bax,no effect
same,caspase-3 activation,caspase-3,activation of caspase-3
same,lowest concentration with a rise in G2/M cells,HeLa cells [3],30 nM
same,caspase-9 activation,caspase-9,induced activation of caspase-9
same,fold more potent than 5b in tubulin assembly,bovine brain tubulin,2 fold
same,ROS production,HeLa cells [4],induced the production of significant amounts of ROS
same,Bcl-2 expression,Bcl-2,only slightly affected
same,annexin-V positive cells,HeLa cells [5],induced an accumulation of annexin-V positive cells
same,XIAP expression,XIAP,strongly reduced
same,body weight change of treated animals,[6],no significant weight changes
"CCCCOc1ccc(-c2nnnn2-c2cc(OC)c(OC)c(OC)c2)cc1 [4o, 5-(4-Butoxyphenyl)-1-(3,4,5-trimethoxyphenyl)-1H-tetrazole]",antiproliferative activity,[7],inactive
COc1cccc2c1C(=O)c1c(O)c3c(c(O)c1C2=O)C[C@@](O)(C(=O)CO)C[C@@H]3O[C@H]1C[C@H](N)[C@H](O)[C@H](C)O1 [doxorubicin],resistance ratio LoVoDoxo/LoVo,LoVo^Doxo cells; [11],109.6
same,IC50,"LoVo^Doxo cells; read-out: IC50 LoVoDoxo, doxorubicin resistant line",13200 ± 210 nM
same,IC50,LoVo cells,120 ± 30 nM
"CCCCCOc1ccc(-c2nnnn2-c2cc(OC)c(OC)c(OC)c2)cc1 [4p, 1-(3,4,5-Trimethoxyphenyl)-5-(4-(pentyloxy)phenyl)-1H-tetrazole]",antiproliferative activity,[7],inactive
"COc1ccc(-c2nnnn2-c2cc(OC)c(OC)c(OC)c2)cc1N [1-(3,4,5-trimethoxyphenyl)-5-(4-methoxy,3-aminophenyl)-1H-tetrazole]",IC50,[8],7.2 nM
CCOc1ccc(-c2ncnn2-c2cc(OC)c(OC)c(OC)c2)cc1 [3a],IC50,HL-60 cells,20 ± 3 nM
same,IC50,MCF-7 cells,50 ± 9 nM
same,IC50,HeLa cells [9],15 ± 4 nM
same,IC50,Jurkat cells,5 ± 0.2 nM
same,IC50,A549 cells [10],100 ± 20 nM
CC[C@]1(O)C[C@@H]2CN(CCc3c([nH]c4ccccc34)[C@@](C(=O)OC)(c3cc4c(cc3OC)N(C)[C@H]3[C@@](O)(C(=O)OC)[C@H](OC(C)=O)[C@]5(CC)C=CCN6CC[C@]43[C@@H]65)C2)C1 [vinblastine],resistance ratio CEMVbl100/CEM,CEM^Vbl100 cells; [11],56.1
same,IC50,"CEM^Vbl100 cells; read-out: IC50 CEMVbl100, vinblastine resistant line",230 ± 32 nM
same,IC50,CEM cells,4.1 ± 0.2 nM
